Assay results reported in ChEMBL document CHEMBL5303300, “EUbOPEN Chemogenomics Library - Multiplex” (2023).
“And” between values parts separate entries of the source, which are not always exact repeats. Equal entries are not always repeated. *1 amine or outer side, *2 acyl side, *3 side chain or, on linkers, in order; H or OH if unused. Where a SMILES comes first, the peptide text is derived from it. Bridges are numbered along the chain shown (N, C = ends). Roman numbers before positions name the chains, in order. [ ]: non-standard residue; d: D form. Hexamethylenediamine = C(CCCN[*:2])CCN[*:1]; Dip = N[C@H](C(=O)O)C(c1ccccc1)c1ccccc1; Chg = N[C@H](C(=O)O)C1CCCCC1; NMeA = CN[C@@H](C)C(=O)O

Tested on: HEK-293T
Experiment: Multiplex assay against HEK293T
Format: toxicity, cell-based
Conditions: human, number of replicates 2
Method in brief: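 Live cells were stained at seeding with Hoechst33342, BioTracker Green Microtubule Cytoskeleton Dye, MitoTracker Red and Annexin V Alexa Fluor 680, then imaged on a CQ1 microscope at 37°C and 5% CO2 after compound addition. CellPathfinder machine-learning gating split cells into Hoechst high-intensity objects or normal cells. Normal cells were split into healthy, pyknosed or fragmented nuclei, and pyknosed cells into mitotic or apoptotic. Tubulin, mitochondrial-mass and membrane-permeability phenotypes are per cents of healthy-nucleus cells.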

[1] = 12 h, 1 µM, compound concentration 1 uM
[2] = 12 h, 10 µM, compound concentration 10 uM
[3] = 24 h, 1 µM, compound concentration 1 uM
[4] = 24 h, 10 µM, compound concentration 10 uM
[5] = 48 h, 1 µM, compound concentration 1 uM
[6] = 48 h, 10 µM, compound concentration 10 uM

CN[C@@H](C)C(=O)N[C@H](C(=O)N1CCC[C@H]1C(=O)N[C@H](C(=O)NCCCCCCNC(=O)[C@@H](NC(=O)[C@@H]1CCCN1C(=O)[C@@H](NC(=O)[C@H](C)NC)C1CCCCC1)C(c1ccccc1)c1ccccc1)C(c1ccccc1)c1ccccc1)C1CCCCC1 (I: H-[NMeA][Chg]P[Dip] / II: H-[NMeA][Chg]P[Dip]; linker I:C-II:C via Hexamethylenediamine)
Population Apoptotic (%) [1]: 45% and 56%
Population Fragmented Nuclei (%) [1]: 3% and 1%
Population Healthy Nuclei (%) [1]: 85%
Population Hoechst High Intensity Objects (%) [1]: 7% and 5%
Population Membrane Permeable-Phenotype (%) [1]: 2%
Population Mitochondria Different-Phenotype (%) [1]: 27% and 23%
Population Mitotic Cells (%) [1]: 54% and 43%
Population Normal (%) [1]: 92% and 94%
Population Pyknosed Nuclei (%) [1]: 10% and 13%
Population Tubulin-Different-Phenotype (%) [1]: 59% and 58%
Total Cell Count [1]: 599 and 505
Population Apoptotic (%) [2]: 83% and 76%
Population Fragmented Nuclei (%) [2]: 4% and 2%
Population Healthy Nuclei (%) [2]: 75% and 79%
Population Hoechst High Intensity Objects (%) [2]: 12% and 5%
Population Membrane Permeable-Phenotype (%) [2]: 3% and 0%
Population Mitochondria Different-Phenotype (%) [2]: 76%
Population Mitotic Cells (%) [2]: 16% and 23%
Population Normal (%) [2]: 87% and 94%
Population Pyknosed Nuclei (%) [2]: 20% and 17%
Population Tubulin-Different-Phenotype (%) [2]: 96% and 98%
Total Cell Count [2]: 501 and 525
Population Apoptotic (%) [3]: 43% and 54%
Population Fragmented Nuclei (%) [3]: 5% and 3%
Population Healthy Nuclei (%) [3]: 87%
Population Hoechst High Intensity Objects (%) [3]: 6% and 7%
Population Membrane Permeable-Phenotype (%) [3]: 2% and 1%
Population Mitochondria Different-Phenotype (%) [3]: 16% and 20%
Population Mitotic Cells (%) [3]: 56% and 45%
Population Normal (%) [3]: 93%
Population Pyknosed Nuclei (%) [3]: 7% and 8%
Population Tubulin-Different-Phenotype (%) [3]: 40% and 44%
Total Cell Count [3]: 944 and 671
Population Apoptotic (%) [4]: 79% and 67%
Population Fragmented Nuclei (%) [4]: 7% and 4%
Population Healthy Nuclei (%) [4]: 66% and 80%
Population Hoechst High Intensity Objects (%) [4]: 12% and 7%
Population Membrane Permeable-Phenotype (%) [4]: 1% and 0%
Population Mitochondria Different-Phenotype (%) [4]: 85% and 82%
Population Mitotic Cells (%) [4]: 20% and 32%
Population Normal (%) [4]: 87% and 92%
Population Pyknosed Nuclei (%) [4]: 26% and 15%
Population Tubulin-Different-Phenotype (%) [4]: 92% and 95%
Total Cell Count [4]: 463 and 559
Population Apoptotic (%) [5]: 19% and 25%
Population Fragmented Nuclei (%) [5]: 9% and 7%
Population Healthy Nuclei (%) [5]: 86% and 87%
Population Hoechst High Intensity Objects (%) [5]: 6% and 8%
Population Membrane Permeable-Phenotype (%) [5]: 3% and 0%
Population Mitochondria Different-Phenotype (%) [5]: 2% and 5%
Population Mitotic Cells (%) [5]: 80% and 74%
Population Normal (%) [5]: 93% and 91%
Population Pyknosed Nuclei (%) [5]: 3% and 5%
Population Tubulin-Different-Phenotype (%) [5]: 18% and 25%
Total Cell Count [5]: 2232 and 1305
Population Apoptotic (%) [6]: 80% and 75%
Population Fragmented Nuclei (%) [6]: 9% and 7%
Population Healthy Nuclei (%) [6]: 72% and 74%
Population Hoechst High Intensity Objects (%) [6]: 9% and 10%
Population Membrane Permeable-Phenotype (%) [6]: 4% and 2%
Population Mitochondria Different-Phenotype (%) [6]: 53% and 56%
Population Mitotic Cells (%) [6]: 19% and 24%
Population Normal (%) [6]: 90% and 89%
Population Pyknosed Nuclei (%) [6]: 18% and 17%
Population Tubulin-Different-Phenotype (%) [6]: 82% and 84%
Total Cell Count [6]: 653 and 709

COc1ccncc1C(=O)NC(=O)Nc1ccc(-c2ccccc2)c(C(F)(F)F)c1
Population Apoptotic (%) [1]: 56% and 45%
Population Fragmented Nuclei (%) [1]: 2% and 4%
Population Healthy Nuclei (%) [1]: 87% and 84%
Population Hoechst High Intensity Objects (%) [1]: 7% and 8%
Population Membrane Permeable-Phenotype (%) [1]: 2% and 3%
Population Mitochondria Different-Phenotype (%) [1]: 23% and 12%
Population Mitotic Cells (%) [1]: 43% and 54%
Population Normal (%) [1]: 93% and 91%
Population Pyknosed Nuclei (%) [1]: 10% and 11%
Population Tubulin-Different-Phenotype (%) [1]: 55% and 46%
Total Cell Count [1]: 543 and 715
Population Apoptotic (%) [2]: 49% and 44%
Population Fragmented Nuclei (%) [2]: 3% and 4%
Population Healthy Nuclei (%) [2]: 81% and 84%
Population Hoechst High Intensity Objects (%) [2]: 7%
Population Membrane Permeable-Phenotype (%) [2]: 2%
Population Mitochondria Different-Phenotype (%) [2]: 28% and 21%
Population Mitotic Cells (%) [2]: 50% and 55%
Population Normal (%) [2]: 92%
Population Pyknosed Nuclei (%) [2]: 14% and 11%
Population Tubulin-Different-Phenotype (%) [2]: 66% and 52%
Total Cell Count [2]: 484 and 596
Population Apoptotic (%) [3]: 43% and 39%
Population Fragmented Nuclei (%) [3]: 3% and 5%
Population Healthy Nuclei (%) [3]: 88% and 86%
Population Hoechst High Intensity Objects (%) [3]: 6% and 9%
Population Membrane Permeable-Phenotype (%) [3]: 2%
Population Mitochondria Different-Phenotype (%) [3]: 4% and 6%
Population Mitotic Cells (%) [3]: 56% and 60%
Population Normal (%) [3]: 93% and 90%
Population Pyknosed Nuclei (%) [3]: 7%
Population Tubulin-Different-Phenotype (%) [3]: 33% and 30%
Total Cell Count [3]: 828 and 1052
Population Apoptotic (%) [4]: 61% and 41%
Population Fragmented Nuclei (%) [4]: 8% and 6%
Population Healthy Nuclei (%) [4]: 82% and 85%
Population Hoechst High Intensity Objects (%) [4]: 9% and 8%
Population Membrane Permeable-Phenotype (%) [4]: 2%
Population Mitochondria Different-Phenotype (%) [4]: 11% and 7%
Population Mitotic Cells (%) [4]: 38% and 58%
Population Normal (%) [4]: 90% and 91%
Population Pyknosed Nuclei (%) [4]: 9% and 8%
Population Tubulin-Different-Phenotype (%) [4]: 38% and 32%
Total Cell Count [4]: 722 and 835
Population Apoptotic (%) [5]: 8% and 9%
Population Fragmented Nuclei (%) [5]: 11%
Population Healthy Nuclei (%) [5]: 85%
Population Hoechst High Intensity Objects (%) [5]: 9%
Population Membrane Permeable-Phenotype (%) [5]: 5% and 4%
Population Mitochondria Different-Phenotype (%) [5]: 0%
Population Mitotic Cells (%) [5]: 91% and 90%
Population Normal (%) [5]: 90%
Population Pyknosed Nuclei (%) [5]: 3%
Population Tubulin-Different-Phenotype (%) [5]: 14% and 12%
Total Cell Count [5]: 2070 and 2556
Population Apoptotic (%) [6]: 26% and 21%
Population Fragmented Nuclei (%) [6]: 11% and 12%
Population Healthy Nuclei (%) [6]: 84%
Population Hoechst High Intensity Objects (%) [6]: 7% and 8%
Population Membrane Permeable-Phenotype (%) [6]: 4% and 6%
Population Mitochondria Different-Phenotype (%) [6]: 1%
Population Mitotic Cells (%) [6]: 73% and 78%
Population Normal (%) [6]: 92% and 91%
Population Pyknosed Nuclei (%) [6]: 4% and 3%
Population Tubulin-Different-Phenotype (%) [6]: 23% and 19%
Total Cell Count [6]: 1542 and 1838

CS(=O)(=O)c1ccc(C(=O)Nc2cc(F)c(F)c(COc3cc(F)c(Br)cc3CN3CC[C@H](O)C3)c2)c(Cl)c1.O=CO
Population Apoptotic (%) [1]: 60% and 64%
Population Mitotic Cells (%) [1]: 39% and 35%
Population Normal (%) [1]: 90%
Total Cell Count [1]: 610 and 577
Population Apoptotic (%) [2]: 90% and 72%
Population Mitotic Cells (%) [2]: 9% and 27%
Population Normal (%) [2]: 91% and 89%
Total Cell Count [2]: 406 and 397
Population Apoptotic (%) [3]: 59% and 58%
Population Mitotic Cells (%) [3]: 40% and 41%
Population Normal (%) [3]: 91% and 92%
Total Cell Count [3]: 921 and 854
Population Apoptotic (%) [4]: 91% and 78%
Population Mitotic Cells (%) [4]: 8%
Population Normal (%) [4]: 85% and 83%
Total Cell Count [4]: 392 and 412
Population Apoptotic (%) [5]: 23% and 44%
Population Mitotic Cells (%) [5]: 76% and 55%
Population Normal (%) [5]: 90% and 89%
Total Cell Count [5]: 2126 and 1643
Population Apoptotic (%) [6]: 90% and 83%
Population Mitotic Cells (%) [6]: 10% and 16%
Population Normal (%) [6]: 80% and 81%
Total Cell Count [6]: 434 and 464
